This is a sample that favours compounds with a hit; in the whole collection about 2.1% have one here.
PAX8 reporter = PAX8 transcriptional activity inhibition | AID 652154 | RMG-I TPO-luciferase reporter, SteadyGlo, 24 h | 360,000 tested, 1.2% active | inhibition, % at 12.6 µM;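 active = mean replicate inhibition at least 60% with every replicate also reaching 60%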;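 note: luciferase light reporting Pax8 driven TPO promoter activity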
MLL AF4-AF9 inh = blocks AF4 peptide binding to human AF9; P42568; AlphaScreen, biotin-AF4 peptide binding to FLAG-AF9; inhibition, % at 10 µM; 350,000 tested, 0.47% active;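 active = every replicate reaching a set inhibition limit, whatever the replicate mean, cut at about 25% in these data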
Target sequence (P42568 whole entry, looked up): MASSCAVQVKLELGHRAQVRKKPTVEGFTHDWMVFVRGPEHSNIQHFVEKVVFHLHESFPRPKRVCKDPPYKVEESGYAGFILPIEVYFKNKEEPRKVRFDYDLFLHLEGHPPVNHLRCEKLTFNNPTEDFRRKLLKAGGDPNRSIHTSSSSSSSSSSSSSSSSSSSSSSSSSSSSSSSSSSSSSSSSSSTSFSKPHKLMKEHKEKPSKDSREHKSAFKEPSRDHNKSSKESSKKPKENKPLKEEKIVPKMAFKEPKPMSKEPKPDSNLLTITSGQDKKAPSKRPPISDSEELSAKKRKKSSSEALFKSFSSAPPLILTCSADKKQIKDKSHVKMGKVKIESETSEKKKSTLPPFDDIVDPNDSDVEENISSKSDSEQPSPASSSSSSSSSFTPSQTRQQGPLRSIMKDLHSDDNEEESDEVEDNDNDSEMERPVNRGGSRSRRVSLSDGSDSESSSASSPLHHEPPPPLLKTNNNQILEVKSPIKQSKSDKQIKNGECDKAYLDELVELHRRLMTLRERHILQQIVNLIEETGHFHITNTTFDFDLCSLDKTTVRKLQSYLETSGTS
EWS-Fli block = EWS/Fli transcriptional activity inhibition; A673 NR0B1-luciferase reporter, viability-normalised; inhibition, % at 12.6 µM; 350,000 tested, 0.67% active;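 active = mean inhibition of at least 50% after viability correction, with every replicate also passing that limit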;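 note: firefly luciferase signal divided by Alamar Blue viability fluorescence both relative to DMSO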
XiGFP reactiv = activators of X-chromosome reactivation in mouse fibroblasts; activation, % at 7.58 µM; AID 743238; XiGFP mouse fibroblasts, % GFP-positive cells imaging, 3 d; cells co-treated with 5-aza-dC sensitizer; scaled so ellipticine positive control = 100%; 360,000 tested, 0.055% active;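 active = mean normalized replicate activation at least 10% and every replicate at or above 10%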
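System: XiGFP fibroblasts, SV40-immortalized. Medium: DMEM plus 5-aza-dC sensitizer. Doses: single point. Timing: 3 d treatment, 15 min room-temperature fixation. Control set: ellipticine 6 µM.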
GSIS activator = GLuc luminescence reporter in INS-1E cells, primary screen for activators of glucose-dependent secretion of insulin; INS-1E GLuc reporter insulin secretion, 2-3 h; activation, % at 16.6 µM; 370,000 tested, 0.61% active; AID 743287;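 active = lowest replicate activation of at least 40%, so every replicate reaches that level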
PGC1a acetyl inh = modulators of PGC1a acetylation | AID 651687 | inhibition, % at 15.6 µM | U2OS PGC1a acetylation, AlphaScreen anti-acetyl-lysine; with virally co-expressed GCN5 acetyltransferase | 350,000 tested, 0.17% active;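 active = every replicate shows inhibition of at least 40%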
Numbers stand for hits; n = inactive; x = no result given.

SMILES	PAX8 reporter	MLL AF4-AF9 inh	EWS-Fli block	XiGFP reactiv	GSIS activator	PGC1a acetyl inh
C[C@@H]1CN([C@@H](C)CO)C(=O)c2cc(NS(=O)(=O)c3ccccc3)ccc2O[C@@H](C)CCCCO[C@@H]1CN(C)S(=O)(=O)c1ccc(Cl)cc1	n	n	n	n	n	n
Cc1ccccc1S(=O)(=O)N1CC[C@@H]2[C@H](CO)Nc3ccc(-c4cccc(F)c4)cc3[C@@H]21	114	n	n	n	n	n
COc1ccc(C(=O)C2CCCN(C(=O)c3n[nH]c4c3CCCC4)C2)cc1OC (centres undefined)	n	n	n	n	66.6	n
CSc1ccc(COC(=O)c2cc([N+](=O)[O-])ccc2N2CCOCC2)cc1	96	n	55	n	n	x
COc1ccc(C(=O)C2CCCN(Cc3cccn3-c3nccs3)C2)cc1OC (centres undefined)	n	n	n	n	80.8	n
CC(C)NC(=O)Nc1ccc2c(c1)C(=O)N(C)C[C@H](C)[C@@H](CN(C)S(C)(=O)=O)O2	x	x	x	n	n	x
COc1ccccc1C#Cc1ccc2c(c1)O[C@H](CN(C)Cc1cccnc1)[C@H](C)CN([C@H](C)CO)S2(=O)=O	90	n	n	n	n	n
Cc1ccc(-c2cn(-c3ccccc3)c3[n+]2CCCS3)cc1	79	n	n	n	n	n
C/C=C/c1cnc2c(c1)C(=O)N([C@@H](C)CO)C[C@@H](C)[C@H](CN(C)S(=O)(=O)c1ccccc1)O2	x	n	n	n	n	n
COC(=O)C1=CN(c2ccc(OC)cc2)C(N)=C(C#N)C1c1ccc(OC)cc1 (centres undefined)	n	n	n	n	n	x
O=C([C@H]1[C@H](CO)[C@H]2Cn3c(cccc3=O)[C@H]2N1Cc1ccccc1Cl)N1CCOCC1	n	n	n	n	n	x
COc1cccc(CNc2ncc(C(=O)Nc3cc(OC)c(OC)c(OC)c3)c(C)n2)c1	n	n	52	n	n	n
C[C@H](CO)N1C[C@H](C)[C@@H](CN(C)C(=O)[C@H]2CCCN2C)OCc2ccccc2-c2c(n(C)c3ccccc23)C1=O	x	x	x	n	n	x
Cc1ccc(CC2S/C(=N/c3ccccn3)NC2=O)cc1 (centres undefined)	x	x	x	x	58.1	n
COc1ccc(S(=O)(=O)N(C)C[C@@H]2OCCCC[C@H](C)Oc3ccc(NS(=O)(=O)c4ccc(C)cc4)cc3C(=O)N([C@@H](C)CO)C[C@@H]2C)cc1	n	n	n	n	n	n
Cc1ccc(S(=O)(=O)Nc2ccc3c(c2)C(=O)N([C@H](C)CO)C[C@H](C)[C@H](CN(C)S(=O)(=O)c2ccc(F)cc2)OCCCC[C@H](C)O3)cc1	68	n	n	n	n	n
COc1ccc(S(=O)(=O)Nc2ccc3c(c2)C(=O)N([C@H](C)CO)C[C@H](C)[C@@H](CN(C)Cc2ccc(C(F)(F)F)cc2)OCCCC[C@H](C)O3)cc1	104	n	n	n	n	n
C[C@@H]1CCCCO[C@@H](CN(C)Cc2ccc(C(F)(F)F)cc2)[C@H](C)CN([C@H](C)CO)C(=O)c2cc(NS(=O)(=O)c3ccc(Cl)cc3)ccc2O1	103	n	n	n	n	n
O=C(Nc1ccc2c(c1)OCCO2)c1cc(F)c(F)cc1Cl	n	n	n	n	n	n
C[C@@H]1CN([C@@H](C)CO)C(=O)Cc2cc(N(C)C)ccc2O[C@H]1CN(C)Cc1ccccc1	n	n	n	n	n	n
CCCCCCSc1cc(-c2nc3cnccn3c2NCCCC)ccc1OC	x	x	x	x	108	n
Cc1ccc(S(=O)(=O)N(C)C[C@H]2OCCCC[C@@H](C)Oc3ccc(NS(=O)(=O)c4ccc(F)cc4)cc3C(=O)N([C@@H](C)CO)C[C@H]2C)cc1	83	n	n	n	n	n
O=C([C@@H]1[C@@H](CO)[C@@H]2Cn3c(cccc3=O)[C@H]1N2CC1CCCC1)N1CCc2ccccc2C1	x	n	n	n	n	x
C[C@H]1CCCCO[C@H](CN(C)C(=O)Cc2ccccc2)[C@@H](C)CN([C@@H](C)CO)C(=O)c2cc(NC(=O)Nc3ccc(F)cc3)ccc2O1	n	n	n	n	n	n
CCCC[C@@H]1CNCCN1CCc1cc(C(F)(F)F)cc(C(F)(F)F)c1	n	n	n	n	n	n
SMILES	PAX8 reporter	MLL AF4-AF9 inh	EWS-Fli block	XiGFP reactiv	GSIS activator	PGC1a acetyl inh
CC1(C)CC(=O)C2=C(C1)NC1=C(C(=O)c3ccccc31)C2c1ccccc1 (centres undefined)	n	n	n	n	x	x
C[C@H]1CN([C@@H](C)CO)S(=O)(=O)c2ccc(C#CC3(O)CCCC3)cc2O[C@H]1CN(C)C(=O)Cc1cccnc1	n	n	n	n	n	n
Cc1ccc(C(=O)Nc2ccc3c(c2)OCO3)cc1	x	x	x	x	x	n
CCOc1ccc(/C=C2/Sc3ccc(C(=O)NCC4CCCO4)cc3N(C)C2=O)cc1OC (centres undefined)	n	n	n	n	40	n
COc1cccc(-c2nnn(CC(=O)O)n2)c1	x	x	x	x	75.9	n
CC(=O)N(Cc1cc2cc(C)c(C)cc2n2nnnc12)CC1COCCO1 (centres undefined)	x	x	x	x	63	x
COc1cccc(NC(=O)C(NCCc2ccc(S(N)(=O)=O)cc2)c2ccccc2)c1 (centres undefined)	74	n	n	x	n	n
Cc1noc(C)c1S(=O)(=O)N(C)C[C@@H]1Oc2ccc(NS(C)(=O)=O)cc2C(=O)N([C@@H](C)CO)C[C@@H]1C	x	n	n	n	n	n
COc1ccc(S(=O)(=O)Nc2ccc3c(c2)C(=O)N([C@H](C)CO)C[C@H](C)[C@@H](CN(C)C(=O)NC(C)C)OCCCC[C@@H](C)O3)cc1	n	n	n	n	n	n
CCOc1ccc(-n2c(SCC(=O)c3c(N)n(C)c(=O)n(C)c3=O)nnc2-c2cccnc2)cc1	81.1	n	n	n	x	x
C#CCOCCOCCOCCNc1nc(N2CCN(C(=O)C([C@@H](C)O)n3cc([C@@H](N)CCCCN)nn3)CC2)nc(N2CCN(C(=O)[C@H](CCCCN)n3cc([C@@H](N)[C@H](C)CC)nn3)CC2)n1 (some centres undefined)	n	59.3	n	n	n	n
O=C(CN1C(=O)c2ccccc2C1=O)Nc1nccs1	n	x	n	n	n	x
O=S(=O)(NCC[C@@H]1CC[C@H](NS(=O)(=O)c2cccc(Cl)c2)[C@@H](CO)O1)c1cccc(F)c1	n	n	n	n	n	n
CO[C@@H]1CN(C)C(=O)c2cc(NC(=O)c3cnccn3)ccc2OC[C@@H](C)N(CCC(F)(F)F)C[C@H]1C	x	n	n	n	n	n
CCCCC#Cc1ccc(C(=O)NNC(=O)Nc2ccccc2)o1	n	x	n	n	n	x
C=CCn1c(C)cc(C2=NNC(=Nc3ccc(C)cc3)SC2)c1C	n	n	n	n	n	n
CCOC(=O)c1sc(/N=C/N(C)C)nc1C	117	n	n	n	n	n
CCCC(=O)N1CCN(c2nc3ccccc3s2)CC1	n	n	x	n	n	n

Screens: PubChem BioAssay, Broad Institute
